{"source": "ChEMBL document CHEMBL5674868", "about": "“Cancer Cells Hijack PRC2 to Modify Multiple Cytokine Pathways” (PLoS One, 2015)", "type_in_all_cases": "cell-based", "key": {"[1]": {"biological_target": "Histone-lysine N-methyltransferase EZH2 (Homo sapiens) (UniProt Q15910)", "sequence (Q15910 whole entry, looked up)": "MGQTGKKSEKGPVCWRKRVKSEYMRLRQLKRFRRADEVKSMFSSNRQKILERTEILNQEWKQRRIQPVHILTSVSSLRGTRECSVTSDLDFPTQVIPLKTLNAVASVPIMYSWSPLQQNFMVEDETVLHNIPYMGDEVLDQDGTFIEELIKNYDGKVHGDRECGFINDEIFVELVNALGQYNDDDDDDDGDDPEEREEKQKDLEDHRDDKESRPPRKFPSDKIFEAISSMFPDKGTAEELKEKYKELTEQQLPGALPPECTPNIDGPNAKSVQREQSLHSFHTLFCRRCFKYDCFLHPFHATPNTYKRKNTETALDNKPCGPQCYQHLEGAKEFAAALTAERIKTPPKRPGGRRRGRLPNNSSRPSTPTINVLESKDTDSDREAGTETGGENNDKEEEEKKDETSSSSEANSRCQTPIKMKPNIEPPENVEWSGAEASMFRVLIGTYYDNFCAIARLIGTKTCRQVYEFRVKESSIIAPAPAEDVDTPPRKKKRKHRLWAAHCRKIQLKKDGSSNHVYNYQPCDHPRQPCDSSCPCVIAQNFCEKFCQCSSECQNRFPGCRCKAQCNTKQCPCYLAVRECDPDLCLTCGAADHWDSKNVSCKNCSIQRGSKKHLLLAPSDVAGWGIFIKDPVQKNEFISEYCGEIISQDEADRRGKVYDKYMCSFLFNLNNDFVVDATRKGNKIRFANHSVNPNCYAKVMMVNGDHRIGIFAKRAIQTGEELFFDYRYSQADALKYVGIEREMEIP", "test": "Inhibition of EZH2 in human A549 cells assessed as increase in TNF-alpha-induced CCL7 level for 24 hrs by multiplexing laser bead assay", "summary_of_the_method": "(§1)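 A549 cells were pretreated with vehicle or UNC1999 over two four-day cycles at 2 μM. They were seeded at 3×10^4/well, rested for 4 h, then exposed for 24 h to no stimulus, 5 μg/ml E. coli LPS or 10 U/ml TNFα. Secreted cytokines in the supernatants were quantified by a 41-plex laser bead assay.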"}, "[2]": {"biological_target": "Histone-lysine N-methyltransferase EZH2 (Homo sapiens) (UniProt Q15910)", "test": "Inhibition of EZH2 in human HeLa cells assessed as effect on PITX2 mRNA level after 6 hrs by RT-PCR analysis", "summary_of_the_method": "(§2)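 Cells were treated for two four-day cycles with 2 μM GSK343 or UNC1999, then left untreated or stimulated with human IFNγ for 6 h. mRNA was measured by reverse transcription quantitative PCR and normalized to β-actin. Three biological replicates were run per treatment group.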"}, "[3]": {"biological_target": "Histone-lysine N-methyltransferase EZH2 (Homo sapiens) (UniProt Q15910)", "test": "Inhibition of EZH2 in human HeLa cells assessed as effect on HPRT mRNA level after 6 hrs by RT-PCR analysis in presence of IFN-gamma", "summary_of_the_method": "as §2"}, "[4]": {"biological_target": "Histone-lysine N-methyltransferase EZH2 (Homo sapiens) (UniProt Q15910)", "test": "Inhibition of EZH2 in human A549 cells assessed as increase in LPS-induced CSF-3 level for 24 hrs by multiplexing laser bead assay", "summary_of_the_method": "as §1"}, "[5]": {"biological_target": "Histone-lysine N-methyltransferase EZH2 (Homo sapiens) (UniProt Q15910)", "test": "Inhibition of EZH2 in human A549 cells assessed as increase in TNF-alpha-induced CXCL-10 level for 24 hrs by multiplexing laser bead assay", "summary_of_the_method": "as §1"}, "[6]": {"biological_target": "Histone-lysine N-methyltransferase EZH2 (Homo sapiens) (UniProt Q15910)", "test": "Inhibition of EZH2 in human ASPC1 cells assessed as effect on IRF1 mRNA level after 6 hrs by RT-PCR analysis in presence of IFN-gamma", "summary_of_the_method": "as §2"}, "[7]": {"biological_target": "Histone-lysine N-methyltransferase EZH2 (Homo sapiens) (UniProt Q15910)", "test": "Inhibition of EZH2 in human MCF7 cells assessed as effect on HPRT mRNA level after 6 hrs by RT-PCR analysis in presence of IFN-gamma", "summary_of_the_method": "as §2"}, "[8]": {"biological_target": "Histone-lysine N-methyltransferase EZH2 (Homo sapiens) (UniProt Q15910)", "test": "Inhibition of EZH2 in human ASPC1 cells assessed as increase in IFN-gamma-induced SUZ12-repressed ISGs mRNA level after 6 hrs by RT-PCR analysis", "summary_of_the_method": "as §2"}, "[9]": {"biological_target": "Histone-lysine N-methyltransferase EZH2 (Homo sapiens) (UniProt Q15910)", "test": "Inhibition of EZH2 in human ASPC1 cells assessed as effect on HPRT mRNA level after 6 hrs by RT-PCR analysis", "summary_of_the_method": "as §2"}, "[10]": {"biological_target": "Histone-lysine N-methyltransferase EZH2 (Homo sapiens) (UniProt Q15910)", "test": "Inhibition of EZH2 in human AsPC1 cells assessed as decrease in H3K27me3 levels at 2 uM after 6 hrs by Western blot analysis"}, "[11]": {"biological_target": "Histone-lysine N-methyltransferase EZH2 (Homo sapiens) (UniProt Q15910)", "test": "Inhibition of EZH2 in human A549 cells assessed as decrease in H3K27me3 levels at 2 uM after 6 hrs by Western blot analysis"}, "[12]": {"biological_target": "Histone-lysine N-methyltransferase EZH2 (Homo sapiens) (UniProt Q15910)", "test": "Inhibition of EZH2 in human A549 cells assessed as increase in TNF-alpha-induced CCL-5 level for 24 hrs by multiplexing laser bead assay", "summary_of_the_method": "as §1"}, "[13]": {"biological_target": "Histone-lysine N-methyltransferase EZH2 (Homo sapiens) (UniProt Q15910)", "test": "Inhibition of EZH2 in human A549 cells assessed as increase in IL-1beta-induced IL-6 level for 24 hrs by ELISA", "summary_of_the_method": "(§3)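 A549 cells were pretreated for two four-day cycles with 2 μM UNC1999 or with DMSO. They were seeded at 3×10^4/well, allowed to settle for 4 h, then given the indicated concentrations of IFNγ, IL1β, LPS or TNFα for 24 h. Secreted IL6, IL8 or CXCL10 in the supernatant was measured by ELISA in duplicate. n = 3; ANOVA followed by Fisher test.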"}, "[14]": {"biological_target": "Histone-lysine N-methyltransferase EZH2 (Homo sapiens) (UniProt Q15910)", "test": "Inhibition of EZH2 in human MCF7 cells assessed as effect on IRF1 mRNA level after 6 hrs by RT-PCR analysis", "summary_of_the_method": "as §2"}, "[15]": {"biological_target": "Histone-lysine N-methyltransferase EZH2 (Homo sapiens) (UniProt Q15910)", "test": "Inhibition of EZH2 in human A549 cells assessed as effect on IRF1 mRNA level after 6 hrs by RT-PCR analysis in presence of IFN-gamma", "summary_of_the_method": "as §2"}, "[16]": {"biological_target": "Histone-lysine N-methyltransferase EZH2 (Homo sapiens) (UniProt Q15910)", "test": "Inhibition of EZH2 in human MCF7 cells assessed as increase in IFN-gamma-induced SUZ12-repressed ISGs mRNA level after 6 hrs by RT-PCR analysis", "summary_of_the_method": "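Cells pretreated for two 4-day cycles with 2 µM GSK343 or UNC1999, then left unstimulated or given human IFNγ for 6 h. RNA reverse-transcribed and measured by quantitative PCR, normalized to β-actin. Three biological replicates per treatment group.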"}, "[17]": {"biological_target": "Histone-lysine N-methyltransferase EZH2 (Homo sapiens) (UniProt Q15910)", "test": "Inhibition of EZH2 in human HeLa cells assessed as increase in IFN-gamma-induced SUZ12-repressed ISGs mRNA level after 6 hrs by RT-PCR analysis", "summary_of_the_method": "as §2"}, "[18]": {"biological_target": "Histone-lysine N-methyltransferase EZH2 (Homo sapiens) (UniProt Q15910)", "test": "Inhibition of EZH2 in human ASPC1 cells assessed as effect on PITX2 mRNA level after 6 hrs by RT-PCR analysis", "summary_of_the_method": "as §2"}, "[19]": {"biological_target": "Histone-lysine N-methyltransferase EZH2 (Homo sapiens) (UniProt Q15910)", "test": "Inhibition of EZH2 in human HeLa cells assessed as effect on PITX2 mRNA level after 6 hrs by RT-PCR analysis in presence of IFN-gamma", "summary_of_the_method": "as §2"}, "[20]": {"biological_target": "Histone-lysine N-methyltransferase EZH2 (Homo sapiens) (UniProt Q15910)", "test": "Inhibition of EZH2 in human MCF7 cells assessed as effect on HPRT mRNA level after 6 hrs by RT-PCR analysis", "summary_of_the_method": "as §2"}, "[21]": {"biological_target": "Histone-lysine N-methyltransferase EZH2 (Homo sapiens) (UniProt Q15910)", "test": "Inhibition of EZH2 in human A549 cells assessed as increase in TNF-alpha-induced IL-6 level for 24 hrs by ELISA", "summary_of_the_method": "as §3"}, "[22]": {"biological_target": "Histone-lysine N-methyltransferase EZH2 (Homo sapiens) (UniProt Q15910)", "test": "Inhibition of EZH2 in human A549 cells assessed as increase in LPS-induced IL-6 level for 24 hrs by ELISA", "summary_of_the_method": "as §3"}, "[23]": {"biological_target": "Histone-lysine N-methyltransferase EZH2 (Homo sapiens) (UniProt Q15910)", "test": "Inhibition of EZH2 in human A549 cells assessed as effect on HPRT mRNA level after 6 hrs by RT-PCR analysis", "summary_of_the_method": "as §2"}, "[24]": {"biological_target": "Histone-lysine N-methyltransferase EZH2 (Homo sapiens) (UniProt Q15910)", "test": "Inhibition of EZH2 in human HeLa cells assessed as effect on HPRT mRNA level after 6 hrs by RT-PCR analysis", "summary_of_the_method": "as §2"}, "[25]": {"biological_target": "Histone-lysine N-methyltransferase EZH2 (Homo sapiens) (UniProt Q15910)", "test": "Inhibition of EZH2 in human A549 cells assessed as increase in IFN-gamma-induced SUZ12-repressed ISGs mRNA level after 6 hrs by RT-PCR analysis", "summary_of_the_method": "as §2"}, "[26]": {"biological_target": "Histone-lysine N-methyltransferase EZH2 (Homo sapiens) (UniProt Q15910)", "test": "Inhibition of EZH2 in human A549 cells assessed as increase in TNFalpha-induced CXCL10 level for 24 hrs by ELISA", "summary_of_the_method": "as §3"}, "[27]": {"biological_target": "Histone-lysine N-methyltransferase EZH2 (Homo sapiens) (UniProt Q15910)", "test": "Inhibition of EZH2 in human A549 cells assessed as increase in LPS-induced IL-8 level for 24 hrs by ELISA", "summary_of_the_method": "as §3"}}, "note": "Calls of active or inactive are those of the source. The calls are words filed in the database; no cut-off is given here."}
{"smiles": "CCCc1cc(C)[nH]c(=O)c1CNC(=O)c1cc(-c2ccc(N3CCN(C(C)C)CC3)nc2)cc2c1cnn2C(C)C", "values": [{"measurement": "inhibition", "setting": "[1]", "result": "Active"}, {"measurement": "inhibition", "setting": "[2]", "result": "inactive"}, {"measurement": "inhibition", "setting": "[3]", "result": "inactive"}, {"measurement": "inhibition", "setting": "[4]", "result": "Active"}, {"measurement": "inhibition", "setting": "[5]", "result": "Active"}, {"measurement": "inhibition", "setting": "[6]", "result": "inactive"}, {"measurement": "inhibition", "setting": "[7]", "result": "inactive"}, {"measurement": "inhibition", "setting": "[8]", "result": "Active"}, {"measurement": "inhibition", "setting": "[9]", "result": "inactive"}, {"measurement": "inhibition", "setting": "[10]", "result": "Active"}, {"measurement": "inhibition", "setting": "[11]", "result": "Active"}, {"measurement": "inhibition", "setting": "[12]", "result": "Active"}, {"measurement": "inhibition", "setting": "[13]", "result": "Active"}, {"measurement": "inhibition", "setting": "[14]", "result": "inactive"}, {"measurement": "inhibition", "setting": "[15]", "result": "inactive"}, {"measurement": "inhibition", "setting": "[16]", "result": "Active"}, {"measurement": "inhibition", "setting": "[17]", "result": "Active"}, {"measurement": "inhibition", "setting": "[18]", "result": "inactive"}, {"measurement": "inhibition", "setting": "[19]", "result": "inactive"}, {"measurement": "inhibition", "setting": "[20]", "result": "inactive"}, {"measurement": "inhibition", "setting": "[21]", "result": "Active"}, {"measurement": "inhibition", "setting": "[22]", "result": "Active"}, {"measurement": "inhibition", "setting": "[23]", "result": "inactive"}, {"measurement": "inhibition", "setting": "[24]", "result": "inactive"}, {"measurement": "inhibition", "setting": "[25]", "result": "Active"}, {"measurement": "inhibition", "setting": "[26]", "result": "Active"}, {"measurement": "inhibition", "setting": "[27]", "result": "Active"}]}
